For data set [1], the system named is Cerebellum. In words: Reduction in drug uptake in Sprague-Dawley rat cerebellum at 24.1 MBq, iv after 2 to 15 mins by PET analysis in presence of mGlu4 blocker N-(3-(Difluoromethoxy)phenyl)-2-picolinamide hydrochloride salt. Type of data set: ADME, organism-based. The conditions noted are these: in vivo. In short, it runs like this:
(§1)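 Rats were pretreated with the mGlu4 blocker (10 mg/kg i.p., in 10% ethanol/10% Tween-20 in water) 30 min before i.v. radioligand. Anesthetized rats were imaged by 60-min dynamic PET with CT attenuation correction and MLEM reconstruction. Uptake at 2–15 min was compared with control scans, and percent change was calculated per brain region.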

Data set [2] in a line: Reduction in drug uptake in Sprague-Dawley rat whole brain at 24.1 MBq, iv after 2 to 15 mins by PET analysis in presence of mGlu5 blocker MTEP hydrochloride. Type of data set: ADME, organism-based. The conditions noted are these: in vivo. The method, boiled down:
(§2)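 MTEP·HCl (5 mg/kg, in sterile water) was injected into the tail vein 2 min before i.v. radioligand. Anesthetized rats were imaged by 60-min dynamic PET with CT attenuation correction and MLEM reconstruction. Uptake at 2–15 min was compared with control scans, and percent change was calculated per brain region.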

Another data set concerns Kidney. Briefly: Biodistribution in Sprague-Dawley rat kidney at 27.4 to 48.1 MBq after 1 to 40 mins by gamma counting analysis. Type of data set: ADME, organism-based. The conditions noted are these: in vivo. The method, boiled down:
(§3)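 Male Sprague Dawley rats (300–500 g) given the radioligand i.v. (27.4–48.1 MBq/animal) in 10% ethanol/saline. Three rats were sacrificed at each of 1, 5, 10, 20 and 40 min. Harvested tissues were weighed and gamma-counted. Counts were corrected for decay and injected activity and expressed as %ID/g tissue.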

Data set [3] in a line: Drug uptake in Sprague-Dawley rat olfactory bulb at 24.1 MBq, iv measured for 1 to 3 mins by PET analysis. Particulars: in vivo; call rule not given here. Type of data set: ADME, organism-based. The method, boiled down:
(§4)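 Male Sprague Dawley rats (300–500 g) under isoflurane/nitrous oxide anesthesia, with radioligand given via tail-vein catheter in 10% ethanol/saline. Dynamic small-animal PET ran for 60 min from injection (frames 18×10″, 14×30″, 20×60″, 10×180″), followed by CT for anatomy and attenuation. Data were corrected for uniformity, scatter and attenuation and reconstructed by MLEM (30 iterations) to give regional time-activity curves.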

For data set [4], the system named is Hippocampus. In words: Drug uptake in Sprague-Dawley rat hippocampus at 24.1 MBq, iv measured for 1 to 3 mins by PET analysis. Particulars: in vivo. Type of data set: ADME, organism-based. The method, boiled down:
as §4

Data set [5] is described as follows: Drug uptake in Sprague-Dawley rat olfactory bulb at 24.1 MBq, iv measured within 20 mins by PET analysis. Type of data set: ADME, organism-based. Particulars: in vivo. In short, it runs like this: as §4
A further data set has as its system Muscle tissue. In words: Biodistribution in Sprague-Dawley rat muscle at 27.4 to 48.1 MBq after 1 to 40 mins by gamma counting analysis. Type of data set: ADME, organism-based. Particulars: in vivo. In short, it runs like this:
as §3

The nature of data set [6]: Metabolic stability in Sprague-Dawley rat plasma assessed as intact compound level at 24.1 MBq, iv after 5 mins by gamma counting analysis. Type of data set: ADME, organism-based. The conditions noted are these: read-out: Stability. The method, boiled down:
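Femoral arterial blood was drawn from three rats at 5, 25 and 55 min after i.v. radioligand and centrifuged. Plasma was mixed 1:1 with acetonitrile and centrifuged to remove protein. The supernatant was loaded on a phenyl SPE cartridge and eluted with an acetonitrile–0.1% TFA/water gradient (0–100% acetonitrile) to separate intact tracer.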

The subject of data set [7] is Hippocampus. In words: Drug uptake in Sprague-Dawley rat hippocampus at 24.1 MBq, iv measured within 20 mins by PET analysis. Type of data set: ADME, organism-based. The conditions noted are these: in vivo. The method, boiled down: as §4
Data set [8] deals with Hippocampus. Briefly: Reduction in drug uptake in Sprague-Dawley rat hippocampus at 24.1 MBq, iv after 2 to 15 mins by PET analysis in presence of mGlu4 blocker N-(3-(Difluoromethoxy)phenyl)-2-picolinamide hydrochloride salt. Type of data set: ADME, organism-based. Particulars: in vivo. The method, boiled down: as §1
Data set [9] deals with Cerebellum. In words: Drug uptake in Sprague-Dawley rat cerebellum at 24.1 MBq, iv measured for 1 to 3 mins by PET analysis. Type of data set: ADME, organism-based. Particulars: in vivo. In short, it runs like this:
as §4

The nature of data set [10]: Metabolic stability in Sprague-Dawley rat plasma assessed as intact compound level at 24.1 MBq, iv after 50 mins by gamma counting analysis. Type of data set: ADME, organism-based. Particulars: read-out: Stability.
In data set [11] the test system is Striatum. Briefly: Drug uptake in Sprague-Dawley rat striatum at 24.1 MBq, iv measured within 20 mins by PET analysis. Type of data set: ADME, organism-based. The conditions noted are these: in vivo. The method, boiled down: as §4
For data set [12], the system named is Thalamus. Briefly: Drug uptake in Sprague-Dawley rat thalamus at 24.1 MBq, iv measured for 1 to 3 mins by PET analysis. Type of data set: ADME, organism-based. The conditions noted are these: in vivo. The method, boiled down:
as §4

Data set [13] in a line: Reduction in drug uptake in Sprague-Dawley rat whole brain at 24.1 MBq, iv after 2 to 15 mins by PET analysis in presence of mGlu4 blocker N-(3-(Difluoromethoxy)phenyl)-2-picolinamide hydrochloride salt. Type of data set: ADME, organism-based. Particulars: in vivo. The method, boiled down:
as §1

The next data set concerns Brain. Briefly: Biodistribution in Sprague-Dawley rat brain at 27.4 to 48.1 MBq after 1 to 40 mins by gamma counting analysis. Type of data set: ADME, organism-based. Particulars: in vivo. In short, it runs like this: as §3
Data set [14] deals with Striatum. In words: Reduction in drug uptake in Sprague-Dawley rat striatum at 24.1 MBq, iv after 2 to 15 mins by PET analysis in presence of mGlu5 blocker MTEP hydrochloride. Type of data set: ADME, organism-based. Particulars: in vivo. In short, it runs like this: as §2
In a further data set the test system is Lung. In words: Biodistribution in Sprague-Dawley rat lung at 27.4 to 48.1 MBq after 1 to 40 mins by gamma counting analysis. Type of data set: ADME, organism-based. The conditions noted are these: in vivo. The method, boiled down:
as §3

A short description of data set [15]: Octanol-PBS buffer partition coefficient, log D of the compound at pH 7.4 by gamma counting analysis. Type of data set: physicochemical. The method, boiled down: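 Radiotracer was partitioned between PBS and octanol by vortexing 2 min, then centrifuging at >8000 rpm for 2 min. Octanol was serially re-extracted into fresh PBS across six tube sets. Phases were gamma-counted with decay correction. logD = log(octanol activity × 10 / PBS activity).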

For data set [16], the system named is Striatum. Briefly: Reduction in drug uptake in Sprague-Dawley rat striatum at 24.1 MBq, iv after 2 to 15 mins by PET analysis in presence of mGlu4 blocker N-(3-(Difluoromethoxy)phenyl)-2-picolinamide hydrochloride salt. The conditions noted are these: in vivo. Type of data set: ADME, organism-based. In short, it runs like this: as §1
The subject of data set [17] is Cerebellum. In words: Drug uptake in Sprague-Dawley rat cerebellum at 24.1 MBq, iv measured within 20 mins by PET analysis. Type of data set: ADME, organism-based. Particulars: in vivo. In short, it runs like this: as §4
The test system of the next data set is Liver. Briefly: Biodistribution in Sprague-Dawley rat liver at 27.4 to 48.1 MBq after 1 to 40 mins by gamma counting analysis. Type of data set: ADME, organism-based. Particulars: in vivo. In short, it runs like this:
as §3

Data set [18] relates to Thalamus. Briefly: Drug uptake in Sprague-Dawley rat thalamus at 24.1 MBq, iv measured within 20 mins by PET analysis. Type of data set: ADME, organism-based. The conditions noted are these: in vivo. In short, it runs like this:
as §4

Data set [19] deals with Hippocampus. In words: Reduction in drug uptake in Sprague-Dawley rat hippocampus at 24.1 MBq, iv after 2 to 15 mins by PET analysis in presence of mGlu5 blocker MTEP hydrochloride. Type of data set: ADME, organism-based. Particulars: in vivo. The method, boiled down:
as §2

For data set [20], the system named is Striatum. Briefly: Drug uptake in Sprague-Dawley rat striatum at 24.1 MBq, iv measured for 1 to 3 mins by PET analysis. Type of data set: ADME, organism-based. The conditions noted are these: in vivo. The method, boiled down: as §4
The subject of the next data set is Heart. Briefly: Biodistribution in Sprague-Dawley rat heart at 27.4 to 48.1 MBq after 1 to 40 mins by gamma counting analysis. Type of data set: ADME, organism-based. The conditions noted are these: in vivo. In short, it runs like this:
as §3

A further data set has as its system Blood. Briefly: Biodistribution in Sprague-Dawley rat blood at 27.4 to 48.1 MBq after 1 to 40 mins by gamma counting analysis. Type of data set: ADME, organism-based. The conditions noted are these: in vivo. The method, boiled down:
as §3

Data set [21] has as its target Metabotropic glutamate receptor 5 (Homo sapiens) (UniProt P41594). In words: Agonist activity at mGlu5a receptor (unknown origin) expressed in CHO cells assessed as induction of inositol phosphate accumulation at 10 uM after 45 mins by liquid scintillation counting analysis relative to control. Type of data set: functional, cell-based. The method, boiled down: (§5)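 Stably transfected CHO cells grown to confluency (3–4 days), then labelled overnight with myo-[3H]inositol in glutamine-free medium. Compound at 10 μM, 45 min at 37°C, in Locke's buffer pH 7.4 with 20 mM LiCl. IPs extracted with 0.1 M HCl, separated by anion exchange, counted by liquid scintillation. Result given as % of maximal agonist activity. Duplicates in two experiments on different passages.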

Data set [22] has as its target Metabotropic glutamate receptor 8 (Homo sapiens) (UniProt O00222). In words: Agonist activity at mGlu8 receptor (unknown origin) expressed in CHO cells assessed as induction of inositol phosphate accumulation at 10 uM after 45 mins by liquid scintillation counting analysis relative to control. Type of data set: functional, cell-based. In short, it runs like this: as §5

For data set [23], the target named is Metabotropic glutamate receptor 5 (Homo sapiens) (UniProt P41594). Briefly: Antagonist activity at mGlu5a receptor (unknown origin) expressed in CHO cells assessed as inhibition of glutamate-induced inositol phosphate accumulation at 10 uM after 45 mins by liquid scintillation counting analysis relative to control. Type of data set: functional, cell-based.
Chain of Metabotropic glutamate receptor 5 (Homo sapiens) (P41594 21-1212 limits assumed): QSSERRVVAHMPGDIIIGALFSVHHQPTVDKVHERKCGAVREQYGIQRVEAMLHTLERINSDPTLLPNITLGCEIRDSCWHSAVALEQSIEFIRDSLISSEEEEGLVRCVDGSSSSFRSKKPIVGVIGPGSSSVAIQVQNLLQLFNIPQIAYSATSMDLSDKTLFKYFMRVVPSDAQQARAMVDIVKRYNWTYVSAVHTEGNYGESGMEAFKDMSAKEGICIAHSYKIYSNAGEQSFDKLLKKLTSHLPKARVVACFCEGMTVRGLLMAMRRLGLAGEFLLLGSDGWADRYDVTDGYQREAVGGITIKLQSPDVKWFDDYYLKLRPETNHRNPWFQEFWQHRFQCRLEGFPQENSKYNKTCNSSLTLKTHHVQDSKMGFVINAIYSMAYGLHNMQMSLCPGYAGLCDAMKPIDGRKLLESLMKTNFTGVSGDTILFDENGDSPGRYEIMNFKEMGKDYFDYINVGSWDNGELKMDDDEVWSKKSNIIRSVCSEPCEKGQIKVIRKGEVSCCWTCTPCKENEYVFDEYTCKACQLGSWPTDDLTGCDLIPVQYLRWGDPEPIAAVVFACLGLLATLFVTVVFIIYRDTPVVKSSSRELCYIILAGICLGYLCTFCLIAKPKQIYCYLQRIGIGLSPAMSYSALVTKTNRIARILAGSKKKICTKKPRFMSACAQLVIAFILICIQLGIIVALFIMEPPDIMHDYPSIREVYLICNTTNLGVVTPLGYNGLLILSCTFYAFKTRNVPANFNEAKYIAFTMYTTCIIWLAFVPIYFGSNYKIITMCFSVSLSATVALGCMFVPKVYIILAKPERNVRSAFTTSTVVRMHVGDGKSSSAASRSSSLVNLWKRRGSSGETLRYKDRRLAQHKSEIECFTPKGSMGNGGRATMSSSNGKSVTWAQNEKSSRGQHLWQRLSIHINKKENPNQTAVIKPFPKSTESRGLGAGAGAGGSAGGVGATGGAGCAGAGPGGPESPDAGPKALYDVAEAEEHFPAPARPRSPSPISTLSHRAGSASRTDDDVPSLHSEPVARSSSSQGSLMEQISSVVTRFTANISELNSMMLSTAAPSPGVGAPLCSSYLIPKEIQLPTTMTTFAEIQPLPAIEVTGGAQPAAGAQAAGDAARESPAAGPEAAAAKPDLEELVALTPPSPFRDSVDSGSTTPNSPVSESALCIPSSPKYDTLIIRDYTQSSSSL

Data set [24] has as its target Metabotropic glutamate receptor 8 (Homo sapiens) (UniProt O00222). In words: Antagonist activity at mGlu8 receptor (unknown origin) expressed in CHO cells assessed as inhibition of glutamate-induced inositol phosphate accumulation at 10 uM after 45 mins by liquid scintillation counting analysis relative to control. Type of data set: functional, cell-based.

SMILES strings stand for the structures.

Chain of Metabotropic glutamate receptor 8 (Homo sapiens) (O00222 whole entry): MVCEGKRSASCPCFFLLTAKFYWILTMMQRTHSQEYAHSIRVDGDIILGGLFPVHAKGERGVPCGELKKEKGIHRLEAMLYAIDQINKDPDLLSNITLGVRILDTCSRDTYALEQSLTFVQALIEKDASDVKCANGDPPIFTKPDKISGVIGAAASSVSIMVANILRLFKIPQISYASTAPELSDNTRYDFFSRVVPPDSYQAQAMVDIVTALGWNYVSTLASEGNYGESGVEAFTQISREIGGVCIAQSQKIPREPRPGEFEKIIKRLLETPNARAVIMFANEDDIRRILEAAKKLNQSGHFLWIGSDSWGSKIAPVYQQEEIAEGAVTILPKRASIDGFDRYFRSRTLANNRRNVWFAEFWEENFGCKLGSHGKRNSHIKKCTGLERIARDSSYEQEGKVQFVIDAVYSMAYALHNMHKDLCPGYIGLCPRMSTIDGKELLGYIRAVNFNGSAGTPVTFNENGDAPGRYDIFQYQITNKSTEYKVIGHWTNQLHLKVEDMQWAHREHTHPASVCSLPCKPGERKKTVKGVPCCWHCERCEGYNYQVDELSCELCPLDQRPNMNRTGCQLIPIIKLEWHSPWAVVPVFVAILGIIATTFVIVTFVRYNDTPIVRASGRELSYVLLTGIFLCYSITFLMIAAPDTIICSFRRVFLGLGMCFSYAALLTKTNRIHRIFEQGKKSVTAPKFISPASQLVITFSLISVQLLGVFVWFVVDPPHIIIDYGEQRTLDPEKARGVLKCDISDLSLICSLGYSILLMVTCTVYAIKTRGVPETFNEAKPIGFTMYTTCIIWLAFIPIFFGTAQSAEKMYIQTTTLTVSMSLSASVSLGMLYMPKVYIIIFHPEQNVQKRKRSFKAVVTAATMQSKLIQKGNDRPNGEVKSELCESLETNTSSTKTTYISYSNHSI

One may read the logD as lipophilicity at a set pH, counting ionised and neutral species. A high value points to a more lipophilic compound. As for `[11CH3]Oc1cc(NC(=O)c2ccccn2)ccc1Cl`, the Drug uptake entry is listed as “Active” in the data set with Cerebellum [1]; “Active” in data set [2]; above 1 % ID/g in the data set with Kidney; “Active” in [3]; “Active” in the data set with Hippocampus [4]; “Not Active” in [5]. Besides, the Drug uptake is on record as below 1 % ID/g in the data set with Muscle tissue; “Not Active” in the data set with Hippocampus [7]; “Active” with Hippocampus [8]; “Active” in the data set with Cerebellum [9]; “Not Active” with Striatum [11]; “Active” in the data set on Thalamus [12]. For the same molecule, the Drug uptake entry in data set [13] was “Active”; in the data set with Brain, below 1 % ID/g; in the data set on Striatum [14] it was “Active”; in the data set with Lung, below 1 % ID/g; in the data set with Striatum [16], “Active”; with Cerebellum [17], “Not Active”. For the same molecule, the Drug uptake in the data set on Liver was above 1 % ID/g; with Thalamus [18], “Not Active”; with Hippocampus [19], “Active”; in the data set with Striatum [20] it was “Active”; with Heart, below 1 % ID/g; in the data set on Blood it was below 1 % ID/g. The remaining at 5 min in [6] amounted to 30%. Besides, the remaining at 50 min in data set [10] came to 10%. Also, the log distribution coefficient (logD) in data set [15] came out at 3.09.

The inhibition is the drop in the measured response relative to a control, in per cent. `COc1cc(NC(=O)c2ccccn2)ccc1Cl`: the figures for the Activity in data set [21] and in data set [22] were -15% and 13%, respectively. In addition, the inhibition in data set [23] was 51%; in data set [24], -5%.

Values taken from ChEMBL document CHEMBL2424580, “Radiosynthesis of N-(4-chloro-3-[(11)C]methoxyphenyl)-2-picolinamide ([(11)C]ML128) as a PET radiotracer for metabotropic glutamate receptor subtype 4 (mGlu4)” (Bioorg Med Chem, 2013).
